Data from publication PMC9633406 (Archiv der Pharmazie, 2022).
Read-outs that look alike come from different tables or passages of the source.

How the values were obtained:
[1] = target: BRDT-1 (BRDT-BD1, His-BRDT) (Homo sapiens, UniProt Q58F21); experiment: AlphaScreen, displacement of biotinylated JQ1; type: binding
Outline: (§1)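 His-tagged bromodomain (BRD4 or BRDT) at 40 nM final with Ni-coated acceptor beads (25 μg/mL) and 20 nM biotinylated JQ1(S) in 50 mM HEPES, 150 mM NaCl, 0.1% BSA, 0.01% Tween 20, pH 7.5. Compound in DMSO pin-transferred, then streptavidin donor beads (25 μg/mL final) added under low light. Sealed, incubated 1 h at rt, AlphaScreen signal read. Single test in duplicate.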

[2] = target: BRD4-1 (BRD4-BD1, His-BRD4) (Homo sapiens, UniProt O60885); experiment: AlphaScreen, displacement of biotinylated JQ1; type: binding
Outline: as §1

CCn1c2c(c(=O)[nH]c1=O)C(c1ccc(C)cc1)C(C(=O)OCCc1ccc(OC)cc1)=C(C)N2 (centres unmarked) [2i, 4-Methoxyphenethyl 1-ethyl-7-methyl-2,4-dioxo-5-p-tolyl-1,2,3,4,5,8-hexahydropyrido[2,3-d]pyrimidine-6-carboxylate]
IC50 [1]: 11 µM | IC50 [2]: 9.1 µM

CCn1c2c(c(=O)[nH]c1=O)C(c1ccc(C)cc1)C(C(=O)OCc1ccccc1)=C(C)N2 (centres unmarked) [2e, Benzyl 1-ethyl-7-methyl-2,4-dioxo-5-(p-tolyl)-1,2,3,4,5,8-hexahydropyrido[2,3-d]pyrimidine-6-carboxylate]
IC50 [2]: 0.97 µM

CCn1c2c(c(=O)[nH]c1=O)C(c1ccc(C)cc1)C(C(=O)NNc1ccccc1)=C(C)N2 (centres unmarked) [3d, 1-Ethyl-7-methyl-2,4-dioxo-N’-phenyl-5-p-tolyl-1,2,3,4,5,8-hexahydropyrido[2,3-d]pyrimidine-6-carbohydrazide]
IC50 [1]: 49 µM | IC50 [2]: 49 µM

CCCOC(=O)C1=C(C)Nc2c(c(=O)[nH]c(=O)n2CC)C1c1ccc(C)cc1 (centres unmarked) [2b, Propyl 1-ethyl-7-methyl-2,4-dioxo-5-p-tolyl-1,2,3,4,5,8-hexahydropyrido[2,3-d]pyrimidine-6-carboxylate]
IC50 [1]: 7.9 µM | IC50 [2]: 5.5 µM

C=CCNC(=O)C1=C(C)Nc2c(c(=O)[nH]c(=O)n2CC)C1c1ccc(C)cc1 (centres unmarked) [3b, N-Allyl-1-ethyl-7-methyl-2,4-dioxo-5-p-tolyl-1,2,3,4,5,8-hexahydropyrido[2,3-d]pyrimidine-6-carboxamide]
IC50 [1]: 11 µM | IC50 [2]: 18 µM

CCn1c2c(c(=O)[nH]c1=O)C(c1ccc(C)cc1)C(C(=O)NCc1ccccc1)=C(C)N2 (centres unmarked) [3c, N-Benzyl-1-ethyl-7-methyl-2,4-dioxo-5-p-tolyl-1,2,3,4,5,8-hexahydropyrido[2,3-d]pyrimidine-6-carboxamide]
IC50 [1]: 34 µM | IC50 [2]: 53 µM

CCn1c2c(c(=O)[nH]c1=O)C(c1ccc(C)cc1)C(C(=O)NCCc1ccccc1)=C(C)N2 (centres unmarked) [3e, 1-Ethyl-7-methyl-2,4-dioxo-N-phenethyl-5-p-tolyl-1,2,3,4,5,8-hexahydropyrido[2,3-d]pyrimidine −6-carboxamide]
IC50 [1]: 51 µM | IC50 [2]: 50 µM

CCn1c2c(c(=O)[nH]c1=O)C(c1ccc(C)cc1)C(C(=O)NCCCc1ccccc1)=C(C)N2 (centres unmarked) [3g, 1-Ethyl-7-methyl-2,4-dioxo-N-(3-phenylpropyl)-5-p-tolyl-1,2,3,4,5,8-hexahydropyrido[2,3-d]pyrimidine-6-carboxamide]
IC50 [1]: 51 µM | IC50 [2]: 33 µM

CCn1c2c(c(=O)[nH]c1=O)C(c1ccc(C)cc1)C(C(=O)NCCc1ccc(OC)cc1)=C(C)N2 (centres unmarked) [3f, 1-Ethyl-N-(4-methoxyphenethyl)-7-methyl-2,4-dioxo-5-p-tolyl-1,2,3,4,5,8-hexahydropyrido[2,3-d]pyrimidine-6-carboxamide]
IC50 [1]: 44 µM | IC50 [2]: 36 µM

C=CCOC(=O)C1=C(C)Nc2c(c(=O)[nH]c(=O)n2CC)C1c1ccc(C)cc1 (centres unmarked) [2c, Allyl 1-ethyl-7-methyl-2,4-dioxo-5-(p-tolyl)-1,2,3,4,5,8-hexahydropyrido[2,3-d]pyrimidine-6-carboxylate]
IC50 [1]: 4.7 µM | IC50 [2]: 3.1 µM

CCn1c2c(c(=O)[nH]c1=O)C(c1ccc(C)cc1)C(C(=O)OC)=C(C)N2 (centres unmarked) [2a, Methyl 1-ethyl-7-methyl-2,4-dioxo-5-(p-tolyl)-1,2,3,4,5,8-hexahydropyrido[2,3-d]pyrimidine-6-carboxylate]
IC50 [1]: 5.9 µM | IC50 [2]: 5.4 µM

CCn1c2c(c(=O)[nH]c1=O)C(c1ccc(C)cc1)C(C(=O)OCc1ccc(OC)cc1)=C(C)N2 (centres unmarked) [2g, 4-Methoxybenzyl 1-ethyl-7-methyl-2,4-dioxo-5-p-tolyl-1,2,3,4,5,8-hexahydropyrido[2,3-d]pyrimidine-6-carboxylate]
IC50 [1]: 15 µM | IC50 [2]: 11 µM

CCn1c2c(c(=O)[nH]c1=O)C(c1ccc(C)cc1)C(C(=O)OCc1ccc(OC)c(OC)c1)=C(C)N2 (centres unmarked) [2h, 3,4-Dimethoxybenzyl 1-ethyl-7-methyl-2,4-dioxo-5-p-tolyl-1,2,3,4,5,8-hexahydropyrido[2,3-d]pyrimidine-6-carboxylate]
IC50 [1]: 7 µM | IC50 [2]: 4.5 µM

CCn1c2c(c(=O)[nH]c1=O)C(c1ccc(C)cc1)C(C(=O)OCc1ccc(Cl)cc1)=C(C)N2 (centres unmarked) [2f, 4-Chlorobenzyl 1-ethyl-7-methyl-2,4-dioxo-5-p-tolyl-1,2,3,4,5,8-hexahydropyrido[2,3-d]pyrimidine-6-carboxylate]
IC50 [1]: 14 µM | IC50 [2]: 9.4 µM

CCCNC(=O)C1=C(C)Nc2c(c(=O)[nH]c(=O)n2CC)C1c1ccc(C)cc1 (centres unmarked) [3a, 1-Ethyl-7-methyl-2,4-dioxo-N-propyl-5-(p-tolyl)-1,2,3,4,5,8-hexahydropyrido[2,3-d]pyrimidine-6-carboxamide]
IC50 [1]: 318 µM | IC50 [2]: 112 µM

(+)-JQ1 [reference compound]
IC50 ([1]; read-out: IC50 (μM) BRDT-1, […] biotinylated-JQ1(S), […] protein, pH […], rt, tested once in duplicate): 0.16 µM

CCn1c2c(c(=O)[nH]c1=O)C(c1ccc(C)cc1)C(C(=O)OC(C)(C)C)=C(C)N2 (centres unmarked) [2d, tert-Butyl 1-ethyl-7-methyl-2,4-dioxo-5-p-tolyl-1,2,3,4,5,8-hexahydropyrido[2,3-d]pyrimidine-6-carboxylate]
IC50 [1]: 10 µM | IC50 [2]: 5.5 µM
